“Also recorded” adds a separate entry of the source.
What was measured:
hFAAH = target: T1, hFAAH (Homo sapiens, UniProt O00519); experiment: substrate hydrolysis assay; assay type: biochemical
T1 sequence (O00519 1-579): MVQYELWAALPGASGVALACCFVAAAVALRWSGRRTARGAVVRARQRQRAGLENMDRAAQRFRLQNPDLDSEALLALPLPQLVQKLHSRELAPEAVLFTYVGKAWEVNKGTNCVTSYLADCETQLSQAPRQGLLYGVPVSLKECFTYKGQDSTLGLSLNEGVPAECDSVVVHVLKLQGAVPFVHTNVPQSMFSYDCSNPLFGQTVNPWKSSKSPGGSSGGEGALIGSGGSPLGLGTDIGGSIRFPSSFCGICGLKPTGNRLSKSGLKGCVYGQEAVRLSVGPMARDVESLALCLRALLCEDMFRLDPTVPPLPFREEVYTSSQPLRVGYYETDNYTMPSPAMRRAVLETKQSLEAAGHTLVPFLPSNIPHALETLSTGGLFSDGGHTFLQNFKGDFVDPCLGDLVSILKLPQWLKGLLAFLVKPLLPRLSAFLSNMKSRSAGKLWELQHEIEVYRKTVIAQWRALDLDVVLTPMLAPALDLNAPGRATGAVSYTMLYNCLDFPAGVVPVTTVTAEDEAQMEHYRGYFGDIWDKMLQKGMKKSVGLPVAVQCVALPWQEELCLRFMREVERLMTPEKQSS

[1] = system: carboxylesterase (CES) enzymes; experiment: in vitro competitive ABPP in mouse lung proteomes; assay type: biochemical
[2] = system: other rat brain serine hydrolases; experiment: competitive ABPP, rat brain proteome, other serine hydrolases; assay type: biochemical
Procedure, shortened: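 Rat brain proteome was preincubated with test compound, then labelled with the serine hydrolase-directed probe FP-rhodamine. Proteins were separated by SDS-PAGE and scanned by in-gel fluorescence. Inhibition of individual serine hydrolases was scored as reduced probe labelling.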

FAAH [3] = target: T2, FAAH (Rattus norvegicus, UniProt P97612); experiment: brain AEA hydrolytic activity from KML29-treated rats; assay type: in vivo; settings: 1–40 mg kg^−1 i.p., 4 h
T2 sequence (P97612 1-579): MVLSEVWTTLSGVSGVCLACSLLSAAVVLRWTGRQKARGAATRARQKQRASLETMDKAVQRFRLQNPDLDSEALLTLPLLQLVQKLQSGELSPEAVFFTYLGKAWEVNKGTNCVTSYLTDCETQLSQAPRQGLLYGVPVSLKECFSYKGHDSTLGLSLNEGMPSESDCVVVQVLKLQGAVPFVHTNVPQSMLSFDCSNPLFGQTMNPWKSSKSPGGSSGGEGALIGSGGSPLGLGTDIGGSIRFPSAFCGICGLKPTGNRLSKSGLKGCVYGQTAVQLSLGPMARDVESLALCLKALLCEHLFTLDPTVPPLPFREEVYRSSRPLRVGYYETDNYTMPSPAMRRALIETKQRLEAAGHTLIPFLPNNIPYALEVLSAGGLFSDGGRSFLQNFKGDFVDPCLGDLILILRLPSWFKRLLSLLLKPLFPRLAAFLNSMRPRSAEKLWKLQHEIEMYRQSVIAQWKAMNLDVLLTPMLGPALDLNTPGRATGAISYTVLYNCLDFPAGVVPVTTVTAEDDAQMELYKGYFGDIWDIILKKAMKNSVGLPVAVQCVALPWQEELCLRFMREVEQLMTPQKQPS
Procedure, shortened: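 Wistar rats received the test compound i.p. (1–40 mg kg−1 in saline:emulphor:ethanol 18:1:1) or vehicle and were killed after 4 h. Brain MAGL and FAAH activities were measured as hydrolysis of 2-AG and AEA, respectively. Means ± SEM, n = 3 rats/group, compared with vehicle-treated rats.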

FAAH [4] = target: T2, FAAH; experiment: competitive ABPP, rat brain membrane proteome; assay type: biochemical
Procedure, shortened: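 Rat brain proteome pre-treated with test compound, then labelled with the serine hydrolase-directed fluorophosphonate-rhodamine (FP-Rh) activity-based probe. Proteins separated by SDS-PAGE and detected by in-gel fluorescence scanning. Inhibition scored as loss of FP-Rh labelling of the FAAH band. IC50 calculated from the gel-based ABPP data.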

SMILES: O=C(OC(C(F)(F)F)C(F)(F)F)N1CCC(C(O)(c2ccc3c(c2)OCO3)c2ccc3c(c2)OCO3)CC1 [KML29]
- AEA hydrolysis by hFAAH (hFAAH): undiminished AEA hydrolysis up to 50 μM
- cross-reactivity with CESs compared to JZL184 [1]: much less cross-reactivity with CESs
- additional off-target reactivity with other rat brain serine hydrolases [2]: did not detect any additional off-target reactivity
- brain AEA hydrolytic activity (FAAH [3]): not affected at any dose
- FAAH inhibition / cross-reactivity (gel-based ABPP) (FAAH [4]; rat brain proteome): no detectable cross-reactivity; also recorded: No inhibition of FAAH was detected
- IC50 (FAAH [4]; read-out: IC50 (95% CI), rat FAAH, competitive ABPP, rat brain membrane proteome): > 50 µM
